Assay outcomes as filed in PubChem.
UCH37 DUB inh: inhibitors of human UCH37 deubiquitinase, primary screen, biochemical, Ub-AMC cleavage, fluorescence; Ubiquitin carboxyl-terminal hydrolase isozyme L5 (Homo sapiens), Q9Y5K5; inhibition, % (no concentration beside the values); AID 588478, 2011; actives 0.33% (n = 330,000); purified proteasome/UCH37;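 active = mean inhibition over replicate wells above about 20%, limit read from the data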
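Schedule: 30 min plus 25 min, room temperature / Material: human UCH37 within purified proteasomes / Technique: AMC fluorescence intensity at 355/460 nm / Buffer or medium: pH 7.4 Tris-HCl (50 mM) with ovalbumin, ATP-MgCl2, DTT / Controls: wells without proteasome as full block, compound-free enzyme plus substrate as uninhibited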
PAFAH1B2 inh: PAFAH1B2 enzyme inhibitors, primary screen, biochemical, fluorescence polarization, human; actives 1.2% (n = 340,000); Platelet-activating factor acetylhydrolase IB subunit alpha2 (Homo sapiens), P68402; recombinant PAFAH1B2, FP-rhodamine activity probe; inhibition, % at 3.39 µM;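 active = inhibition above the mean of all tested compounds plus 3 SD, cut at about 24% in these data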
Target sequence (P68402 whole entry, looked up): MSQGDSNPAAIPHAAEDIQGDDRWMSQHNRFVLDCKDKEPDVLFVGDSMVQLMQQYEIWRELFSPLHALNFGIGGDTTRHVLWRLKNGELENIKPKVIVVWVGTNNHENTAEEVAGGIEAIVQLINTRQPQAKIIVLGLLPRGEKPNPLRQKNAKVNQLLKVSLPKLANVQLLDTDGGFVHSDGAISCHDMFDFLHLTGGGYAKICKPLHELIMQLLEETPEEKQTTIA
pPAFAH FP inh: pPAFAH enzyme inhibitors, primary screen, biochemical, fluorescence polarization, human; Platelet-activating factor acetylhydrolase (Homo sapiens), Q13093; recombinant pPAFAH, FP-rhodamine probe fluorescence polarization; inhibition, % at 3.39 µM; actives 1.5% (n = 330,000); AID 463082, 2010;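 active = inhibition above the mean inhibition across the screen plus 3 SD, cut at about 25% in these data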;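 also: inhibitors block binding of the rhodamine activity-based probe so polarization drops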
Target sequence (Q13093 whole entry, looked up): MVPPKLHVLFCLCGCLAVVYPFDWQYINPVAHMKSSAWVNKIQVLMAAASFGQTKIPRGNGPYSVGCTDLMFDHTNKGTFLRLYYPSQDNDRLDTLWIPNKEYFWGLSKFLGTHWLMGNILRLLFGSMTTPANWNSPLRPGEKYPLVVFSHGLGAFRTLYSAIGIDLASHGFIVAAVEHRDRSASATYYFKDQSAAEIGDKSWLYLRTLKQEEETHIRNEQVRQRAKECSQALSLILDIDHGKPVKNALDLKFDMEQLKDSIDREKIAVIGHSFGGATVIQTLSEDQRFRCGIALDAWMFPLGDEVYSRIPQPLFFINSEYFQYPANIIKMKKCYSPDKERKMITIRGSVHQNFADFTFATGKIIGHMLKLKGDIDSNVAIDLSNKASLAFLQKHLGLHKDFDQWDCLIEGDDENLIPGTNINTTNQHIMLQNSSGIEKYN
PAFAH2 inh: PAFAH2 enzyme inhibitors, primary screen, biochemical, fluorescence polarization, human | Platelet-activating factor acetylhydrolase 2, cytoplasmic (Homo sapiens), Q99487 | recombinant PAFAH2, FP-rhodamine activity probe | inhibition, % at 3.39 µM | actives 0.99% (n = 340,000) | AID 492956, 2010;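 active = inhibition above the mean over all tested compounds plus 3 SD, cut at about 30% in these data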;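 also: inhibitors block probe labeling of enzyme so polarization drops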
PAFAH1B3 FP inh: PAFAH1B3 enzyme inhibitors, primary screen, biochemical, fluorescence polarization, human | inhibition, % at 3.39 µM | actives 0.28% (n = 340,000) | AID 492972, 2010 | recombinant PAFAH1B3, FP-rhodamine probe;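 active = inhibition above the screen-wide average of all tested compounds plus 3 SD, cut at about 25% in these data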
NR3A LBD binder: binders of NR3A ligand-binding domain, primary screen, biophysical, differential scanning fluorimetry, uHTS; Tm shift relative to glycine control, % at 25 µM; actives 2.5% (n = 340,000); AID 1259313, 2017; Glutamate receptor ionotropic, NMDA 3A (GRIN3A) ligand-binding domain; NR3A LBD differential scanning fluorimetry, Tm shift; 0% = protein alone, 100% = glycine-bound protein;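 active = melting temperature shift of at least 10% of the positive control shift, at one fixed dose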
Large screens that a line does not name were inactive. Compounds with a hit are over-represented: about 4.8% of the library has one in this group of screens.

Cc1ccc([C@H]2C(C(=O)O)=C[C@@H](C(C)(C)C)N2S(=O)(=O)c2ccc(C)cc2)cc1	PAFAH1B2 inh 24.2
NC(=O)c1ncn([C@@H]2O[C@H](CNCc3cccc4c3sc3ccccc34)[C@@H](O)[C@H]2O)n1	none (no result: UCH37 DUB inh, pPAFAH FP inh)
O=C(COC(=O)c1ccc2ncsc2c1)NC(=O)c1ccccc1	none
Cc1ccccc1CSc1ncnc2ccccc12	pPAFAH FP inh 31.7
Cc1ccc(C)c(-c2cc(C(=O)NNC(=S)NCC(C)C)c3ccccc3n2)c1	pPAFAH FP inh 26.1, NR3A LBD binder 12.2
COc1cc(C(C)=NNC(=O)C(O)(c2ccccc2)c2ccccc2)ccc1O	none (no result: PAFAH1B2 inh, pPAFAH FP inh, PAFAH2 inh, PAFAH1B3 FP inh, NR3A LBD binder)
O=C(COC(=O)c1nc(Cl)ccc1Cl)Nc1ncc(Cl)cc1Cl	PAFAH1B2 inh 61, PAFAH2 inh 52, PAFAH1B3 FP inh 51
CN(C)C(=O)c1cc(Cl)ccc1Sc1cc(Cl)ccc1Cl	none
COc1ccc(C(=O)Nc2ccc(NC(=O)c3cccs3)cn2)cc1	NR3A LBD binder 17
COc1cc([N+](=O)[O-])cc(/C=N/NC(=O)c2ccc(NC(=O)c3ccc(C)cc3)cc2)c1O	NR3A LBD binder 21 (no result: UCH37 DUB inh, pPAFAH FP inh)
CN(C)c1ccc(C=NN2CCN(c3ccccn3)CC2)cc1	none (no result: PAFAH1B2 inh, pPAFAH FP inh, PAFAH2 inh, PAFAH1B3 FP inh, NR3A LBD binder)
CCN1/C(=C/c2ccc3cc(C)ccc3[n+]2CC)Sc2cc(C)c(C)cc21	none (no result: pPAFAH FP inh)
CCCC(=O)Nc1ccc(C(=O)NN=Cc2ccc[nH]2)cc1	none (no result: PAFAH1B2 inh, pPAFAH FP inh, PAFAH2 inh, PAFAH1B3 FP inh, NR3A LBD binder)
Cc1cc(Cl)ccc1OCCCC(=O)OCC(=O)Nc1cccc(S(N)(=O)=O)c1	NR3A LBD binder 10
COc1ccc(NC(=O)Nc2ccc3c(c2)CCC3)cc1	NR3A LBD binder 14
Cc1ccc(S(=O)(=O)Nc2ccc(Cl)cc2C(=O)c2ccc(F)cc2)cc1	PAFAH1B2 inh 43
O=C(Nc1cccc(Br)c1)c1ccc(CSc2ccccc2)cc1	NR3A LBD binder 30.1
O=C(CN1CCN(Cc2ccccc2)CC1)NN=C/C=C/c1ccco1	none (no result: PAFAH1B2 inh, pPAFAH FP inh, PAFAH2 inh, PAFAH1B3 FP inh, NR3A LBD binder)
Cc1nc2c(sc(=S)n2Cc2ccco2)c(=O)n1CC(=O)Nc1ccc(F)cc1	NR3A LBD binder 14
COc1ccc(/C=N/NC(=O)c2[nH]c3ccc(Br)cc3c2-c2ccccc2)cc1	NR3A LBD binder 18 (no result: UCH37 DUB inh)
NS(=O)(=O)c1cccc(NC(=O)CN2C(=O)C(=O)N(Cc3ccccc3)C2=O)c1	none
COC(=O)c1ccc(C(=O)N2CCCC(Nc3ccc(C(C)C)cc3)C2)cc1 (centres undefined)	none
O=C(COc1ccc(S(=O)(=O)NCc2ccccc2)cc1Cl)NCc1ccncc1	none
NC(=S)NN=Cc1ccccc1OCc1ccccc1	none (no result: PAFAH1B2 inh, pPAFAH FP inh, PAFAH2 inh, PAFAH1B3 FP inh, NR3A LBD binder)
N#C/C(=C\c1ccc2c(c1)OCO2)C(N)=S	none (no result: PAFAH1B2 inh, PAFAH2 inh, PAFAH1B3 FP inh)
CN(Cc1ccccc1)C(=O)COC(=O)c1ccc2c(c1)OCO2	pPAFAH FP inh 26
CCN(CC)S(=O)(=O)c1ccc(NC(=O)COC(=O)c2ccc(Br)o2)cc1	none
O=C(CCC1CCCN(C(=O)CCCc2ccccc2)C1)N1CCN(c2ccccn2)CC1 (centres undefined)	pPAFAH FP inh 25.5
O=C(NN1C(=O)/C(=C/c2cccnc2)SC1=S)C(c1ccccc1)c1ccccc1	PAFAH1B2 inh 26.6
COc1cc(/C=N\NC(=O)c2ccc(-c3ccccc3)cc2)cc(OC)c1O	NR3A LBD binder 11.8 (no result: UCH37 DUB inh)
COc1ccc(C2=NOC(Cn3nc(-c4ccccc4)cc3C(=O)NCc3ccccc3OC)C2)cc1 (centres undefined)	NR3A LBD binder 25
COc1ccc(Cl)cc1N(C(C)=O)c1nc(C)cc(C)c1C#N	none
C=CCC1CCCC(=NNS(=O)(=O)c2ccc(C)cc2)C1 (centres undefined)	none (no result: PAFAH1B2 inh, pPAFAH FP inh, PAFAH2 inh, PAFAH1B3 FP inh, NR3A LBD binder)
NC(=O)CC(NC(=O)Cc1ccc(Br)cc1)c1ccc(N2CCC(Br)CC2)c([N+](=O)[O-])c1 (centres undefined)	pPAFAH FP inh 26.1
CCC(=O)Nc1ccc(C(=O)N/N=C/c2cc(Br)c(OC)cc2OC)cc1	NR3A LBD binder 24 (no result: UCH37 DUB inh)
CCn1c(O)c(/C=C2\C=Nc3ccccc32)sc1=Nc1ccc(C)cc1	NR3A LBD binder 18
CC(=NNC(=O)c1ccc(NS(=O)(=O)c2ccc(Br)cc2)cc1)c1cccnc1	PAFAH1B2 inh 29
O=C(CSc1nc(-c2ccccc2)nc2ccc(F)cc12)Nc1ccc(C(=O)O)cc1	NR3A LBD binder 15.7
CN(C)c1ccc(C=NNC(=O)c2cc(-c3ccc4c(c3)OCO4)n[nH]2)cc1	none (no result: PAFAH1B2 inh, pPAFAH FP inh, PAFAH2 inh, PAFAH1B3 FP inh, NR3A LBD binder)
Cc1ccc(NS(=O)(=O)c2ccc(OCC(=O)NCc3cccnc3)cc2)cc1	pPAFAH FP inh 26
Cc1nn(-c2ccccc2)c(N2CCCC2)c1/C=N/NC(=O)c1cccc(S(=O)(=O)Nc2ccc(Cl)cc2)c1	NR3A LBD binder 13.4 (no result: UCH37 DUB inh)
N#C/C(=C/c1ccc(N2CCCC2)c([N+](=O)[O-])c1)c1nc2ccccc2[nH]1	NR3A LBD binder 11.7
O=C(CN(Cc1ccccc1)S(=O)(=O)c1ccccc1)NN=Cc1ccccc1[N+](=O)[O-]	none (no result: PAFAH1B2 inh, pPAFAH FP inh, PAFAH2 inh, PAFAH1B3 FP inh, NR3A LBD binder)
NC(=O)c1ncn([C@@H]2O[C@H](CNCc3cnc(N4CCOCC4)nc3)[C@@H](O)[C@H]2O)n1	NR3A LBD binder 12.7 (no result: UCH37 DUB inh, pPAFAH FP inh)
Cc1ccc(NC(=O)Cn2c3ccc(F)cc3c3nc4n(c(=O)c32)CCS4)cc1F	NR3A LBD binder 12.1
NC(=O)c1ccc(NC(=O)COC(=O)CC2CC3CCC2C3)cc1 (centres undefined)	none
CCn1c2ccccc2c2cc(NC(=O)c3ccccc3-c3ccccc3C(=O)O)ccc21	pPAFAH FP inh 33.3
CC1=NN(c2ccccc2)C(c2ccco2)C1 (centres undefined)	none (no result: pPAFAH FP inh)
COc1ccccc1-n1nc(C)cc1N	none
COc1ccc(-c2csc3ncnc(N4CCN(S(=O)(=O)c5ccc(Cl)s5)CC4)c23)cc1	NR3A LBD binder 11
COc1ccc(NS(=O)(=O)c2ccc(C)c(C(=O)NCc3cccnc3)c2)cc1	none
Cc1ccc(C)c(NS(=O)(=O)c2ccc(OCC(=O)N3CCCC3)cc2)c1	pPAFAH FP inh 25
O=C(Nc1ccc(NC(=O)c2sc3ccccc3c2Cl)cc1)c1ccco1	NR3A LBD binder 28.6 (no result: UCH37 DUB inh)
CC(=NNC(=O)c1ccc(O)cc1O)c1cccnc1	none (no result: PAFAH1B2 inh, pPAFAH FP inh, PAFAH2 inh, PAFAH1B3 FP inh, NR3A LBD binder)
CC(=NNC(=O)c1c(Cl)cnn1C)c1ccc(NC(=O)c2ccc(Br)o2)cc1	none (no result: PAFAH1B2 inh, pPAFAH FP inh, PAFAH2 inh, PAFAH1B3 FP inh, NR3A LBD binder)
Cc1cc(Cl)ccc1OCC(=O)OCC(=O)Nc1ccc(F)c([N+](=O)[O-])c1	NR3A LBD binder 26
Cc1cccc(C(=O)ON=C2CCCc3ccccc32)c1	none (no result: PAFAH1B2 inh, pPAFAH FP inh, PAFAH2 inh, PAFAH1B3 FP inh, NR3A LBD binder)
